Consider 7 molecules from ChEMBL document CHEMBL4004783, “Penicisulfuranols A-F, Alkaloids from the Mangrove Endophytic Fungus Penicillium janthinellum HDN13-309” (J Nat Prod, 2017).

pIC50: −log10 of the molar value. Structures can show the parent of a compound that is named as a salt.

One experiment has as its system HeLa. Kind of experiment: Cytotoxicity against human HeLa cells assessed as reduction in cell viability by SRB assay. The class given is functional, cell-based. The essentials:
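HeLa human cervical carcinoma cells; cell growth read by sulforhodamine B (SRB) method; IC50 values reported.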

Another experiment concerns HL-60. Kind of experiment: Cytotoxicity against human HL60 cells assessed as reduction in cell viability by MTT assay. The experiment is classed as functional, cell-based. The essentials:
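HL-60 human promyelocytic leukemia cells; viability read by MTT method; IC50 values reported.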
For orientation: Formazan colour is commonly taken as a measure of viable cells.

On to `COc1ccc2c(c1OC)O[C@]1(C(=O)N3O[C@H]4[C@H](O)C=C[C@@H](O)[C@@]4(O)C[C@@]3(SC)C(=O)N1C)[C@@H]2SC`, for which the negative-log IC50 (pIC50) with HeLa and in the experiment on HL-60 was below 4.52 throughout.
For the molecule `COc1ccc2c(c1OC)O[C@]13C(=O)N4O[C@H]5[C@H](O)C=C[C@@H](Cl)[C@@]5(O)C[C@@]4(SS[C@H]21)C(=O)N3C`, the pIC50 (in general, the IC50 on a negative log10 scale, so that one unit is a factor of ten) is 6.30 with HeLa and 7.00 in the experiment on HL-60.
`COc1cccc2c1O[C@]1(C(=O)N3O[C@H]4[C@H](O)C=C[C@@H](O)[C@@]4(O)C[C@@]3(SC)C(=O)N1C)[C@@H]2SC`: the pIC50 in the experiment on HeLa and with HL-60 was below 4.52 in each case.
With `COc1ccc2c(c1OC)O[C@]13C(=O)N4O[C@H]5[C@H](O)C=C[C@@H](O)[C@@]5(O)C[C@@]4(SS[C@H]21)C(=O)N3C`, the pIC50 is 5.41 with HeLa and 5.80 with HL-60.
On the same counts, the results for `COc1ccc2c(c1OC)O[C@]1(C(=O)N3O[C@H]4[C@H](O)C=C[C@@H](Cl)[C@@]4(O)C[C@@]3(SC)C(=O)N1C)[C@@H]2SC` are below 4.52 and below 4.52.
In the case of `COc1cccc2c1C(=O)c1c(O)c3c(c(O)c1C2=O)C[C@@](O)(C(=O)CO)C[C@@H]3O[C@H]1C[C@H](N)[C@H](O)[C@H](C)O1` [DOXORUBICIN HYDROCHLORIDE], in the experiment with HeLa, the negative logarithm of the IC50 (pIC50) is 6.30.
On to `COc1ccc2c(c1OC)O[C@]13C(=O)N4O[C@H]5[C@H](O)C=C[C@@H](O)[C@@]5(O)C[C@@]4(SSS[C@H]21)C(=O)N3C`, for which the negative logarithm of the IC50 (pIC50) in the experiment on HeLa is 6.52; in the experiment on HL-60, 5.92.
